This note sets out measurements from ChEMBL document CHEMBL1128366, “Hypoxia-selective agents derived from quinoxaline 1,4-di-N-oxides” (J Med Chem, 1995).

Where only a bound is given, the exact number is not on record here.

The subject of data set [1] is V79. Put plainly: The compound was tested for potency by measuring the concentration (umolar) that gives 1% clonogenic cell survival in hypoxia. It counts as functional, Cricetulus griseus. An outline of the steps: (§1)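 V-79 Chinese hamster lung fibroblasts in stirred suspension (2 × 10⁴ cells/mL, EMEM + 10% FBS, 10 mM HEPES), gassed for air or hypoxia; drug in DMSO added 30 min after gassing began, two flasks per dose, 2 h exposure. Cells cloned 7 days at 37 °C, crystal violet stain, colonies >64 cells counted; survival = PE treated/PE control. Dose-response curves from ≥3 experiments.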

Data set [2] is described as follows: Hypoxia cytotoxicity ratio (dose in air / hypoxia giving 99% of cell killing). An outline of the steps:
as §1

Turning to `N#Cc1c(N)[n+]([O-])c2cc(Cl)c(F)cc2[n+]1[O-]`, the Potency in data set [1] worked out at 2 µM. Besides, the Selectivity in data set [2] worked out at 10.
`COc1cc2c(cc1Cl)[n+]([O-])c(C#N)c(N)[n+]2[O-]` yielded a Potency in data set [1] of 10 µM. Also, in data set [2], the Selectivity is listed as less than 10.
For the compound `N#Cc1c(N)[n+]([O-])c2cc(C(F)(F)F)ccc2[n+]1[O-]`, the Potency in data set [1] is 7 µM. Moreover, the Selectivity in data set [2] is 75.
In the same order, the values of `N#Cc1c(N)[n+]([O-])c2ccccc2[n+]1[O-]` are 30 µM and 80.
`N#Cc1c(N)[n+]([O-])c2cc(Cl)ccc2[n+]1[O-]` displayed a Potency in data set [1] of 9 µM. Also, the Selectivity in data set [2] turned out to be 150.
Take `N#Cc1c(N)[n+]([O-])c2cc(-c3ccc([N+](=O)[O-])cc3)ccc2[n+]1[O-]`: the Potency in data set [1] was 4 µM. In addition, in data set [2], the Selectivity was 15.
`N#Cc1c(N)[n+]([O-])c2cc(F)ccc2[n+]1[O-]`: in data set [1], the Potency was found to be 15 µM. Further, the Selectivity in data set [2] was determined as 100.
Turning to `N#Cc1ccc2c(c1)[n+]([O-])c(N)c(C#N)[n+]2[O-]`, the Potency in data set [1] worked out at 11 µM. In addition, the Selectivity in data set [2] came to 50.
The compound `N#Cc1c(N)[n+]([O-])c2cc(Cl)c(Cl)cc2[n+]1[O-]` had a Potency in data set [1] of 1 µM. Further, the Selectivity in data set [2] is recorded as 80.
In the same order, the values of `COc1ccc2c(c1)[n+]([O-])c(N)c(C#N)[n+]2[O-]` are 30 µM and more than 10.
`Nc1n[n+]([O-])c2ccccc2[n+]1[O-]` [TIRAPAZAMINE] registered a Potency in data set [1] of 30 µM. The Selectivity in data set [2] turned out to be 75.
In the same order, the values of `N#Cc1c(N)[n+]([O-])c2cc(F)c(F)cc2[n+]1[O-]` are 1 µM and less than 10.
